This note sets out measurements from ChEMBL document CHEMBL1137706, “Design, synthesis, and anti-tumor evaluation of novel symmetrical bis-benzimidazoles” (Eur J Med Chem, 2009).

What is called IC50 is the concentration that gives 50% inhibition. A lower IC50 goes with greater potency.

Bounds are passed on as bounds.

What all share (format): functional, cell-based
The test system of one assay is SK-OV-3. As to the kind of experiment: Antitumor activity against human SKOV3 cells after 72 hrs by MTT assay. The conditions noted are these: SK-OV-3, 72 h. In a few lines:
(§1)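 Cells grown in RPMI1640 with 10% fetal bovine serum, seeded at 4.0 × 10^4 cells/well and left 4 h at 37 °C, 5% CO2 to adhere. Compound then added and incubation continued 72 h at 37 °C, 5% CO2. Viability read by standard MTT assay.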
Background: Tetrazolium dyes change colour on reduction, which living cells bring about.

For the next assay, the system named is BGC-823. Nature of the assay: Antitumor activity against human BGC823 cells after 72 hrs by MTT assay. The conditions noted are these: BGC-823, 72 h. An outline of the steps:
as §1

Another assay deals with HeLa. Nature of the assay: Antitumor activity against human HeLa cells after 72 hrs by MTT assay. In a few lines: as §1

Take `CCOc1ccnc(CSc2nc3ccc(-c4ccc5nc(SCc6nccc(OCC)c6C)[nH]c5c4)cc3[nH]2)c1C`: the IC50 in the assay on SK-OV-3, in the assay on BGC-823 and with HeLa was more than 50 µM in each case.
For the compound `COc1ccnc(CSc2nc3ccc(-c4ccc5nc(SCc6nccc(OC)c6OC)[nH]c5c4)cc3[nH]2)c1OC`, the IC50 in the assay with SK-OV-3, in the assay on BGC-823 and in the assay with HeLa was more than 50 µM each time.
In the case of `Clc1ccc(CSc2nc3ccc(-c4ccc5nc(SCc6ccc(Cl)nc6)[nH]c5c4)cc3[nH]2)cn1`, the half-inhibitory concentration (IC50) with SK-OV-3, in the assay with BGC-823 and in the assay with HeLa was more than 50 µM each time.
Turning to `c1ccc(CSc2nc3ccc(-c4ccc5nc(SCc6ccccn6)[nH]c5c4)cc3[nH]2)nc1`, the half-inhibitory concentration (IC50) was 38.6 µM in the assay on SK-OV-3, 16.4 µM with BGC-823 and 7.1 µM in the assay on HeLa.
As for `c1cncc(CSc2nc3ccc(-c4ccc5nc(SCc6cccnc6)[nH]c5c4)cc3[nH]2)c1`, the IC50 with SK-OV-3 was 8.73 µM; in the assay with BGC-823, more than 50 µM; in the assay with HeLa, more than 50 µM.
On to `c1cc(CSc2nc3ccc(-c4ccc5nc(SCc6ccncc6)[nH]c5c4)cc3[nH]2)ccn1`, for which the results for the IC50 in the assay with SK-OV-3, in the assay with BGC-823 and in the assay on HeLa were 2.81 µM, 11 µM and 32.4 µM, respectively.
As for `COc1c(Cl)ccnc1CSc1nc2ccc(-c3ccc4nc(SCc5nccc(Cl)c5OC)[nH]c4c3)cc2[nH]1`, the IC50 in the assay with SK-OV-3 was more than 50 µM; with BGC-823 it was more than 50 µM; in the assay with HeLa it was 45.4 µM.
Take `COc1ccnc(CSc2nc3ccc(-c4ccc5nc(SCc6nccc(OC)c6C)[nH]c5c4)cc3[nH]2)c1C`: the IC50 in the assay with SK-OV-3, in the assay with BGC-823 and in the assay with HeLa was more than 50 µM in each case.
In the case of `Cc1c(OCC(F)(F)F)ccnc1CSc1nc2ccc(-c3ccc4nc(SCc5nccc(OCC(F)(F)F)c5C)[nH]c4c3)cc2[nH]1`, the results for the 50% inhibitory concentration (IC50) in the assay with SK-OV-3, with BGC-823 and in the assay on HeLa were 23 µM, more than 50 µM and 18.3 µM, respectively.
In the same order, the values of `COc1c(C)cnc(CSc2nc3ccc(-c4ccc5nc(SCc6ncc(C)c(OC)c6C)[nH]c5c4)cc3[nH]2)c1C` are 2.95 µM, more than 50 µM and more than 50 µM.
Take `CC(=O)O[C@H]1C(=O)[C@@]2(C)[C@H]([C@H](OC(=O)c3ccccc3)[C@]3(O)C[C@H](OC(=O)[C@H](O)[C@@H](NC(=O)c4ccccc4)c4ccccc4)C(C)=C1C3(C)C)[C@]1(OC(C)=O)CO[C@@H]1C[C@@H]2O` [PACLITAXEL]: it took 0.00134 µM to reach half-maximal inhibition with SK-OV-3 (IC50).
